Data from ChEMBL document CHEMBL4513216, “Probing the Open Global Health Chemical Diversity Library for Multistage-Active Starting Points for Next-Generation Antimalarials” (ACS Infect Dis, 2020).

Experiment: Toxicity liver stage against HepG2, at 10uM
Assay type: cell-based
Design: test concentration 10 uM, cell line HepG2-A16-CD81EGFP
Settings: human, HepG2-A16-CD81EGFP cells; read-out: INHIBITION
Summary of the method: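 Uninfected HepG2-A16-CD81EGFP cells, 3 × 10^3 per well, 1536-well, plated on prespotted compound at 10 μM final, parasite-free screening media added to match infected plates; puromycin 10 μM positive, DMSO 0.5% negative; run in parallel with 48 h PbLuc assay at 37 °C, 5% CO2; viability by CellTiter-Glo luminescence, normalized to controls.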

| Structure (SMILES) | cytotoxicity at 10 µM [%] |
| --- | --- |
| CN1C(=N)NC(=O)/C1=C\c1ccc(-c2ccc(F)cc2)o1 | 13.5 |
| CCOc1ccccc1CNS(=O)(=O)c1ccc2c(c1)CCCC(=O)N2 | 7.89 |
| CCCC(O)CN1CC(C)(C)CN(C(=O)c2ccccc2)CC1=O (stereo not drawn) | -0.295 |
| CNC(=O)CC1c2cccnc2C(=O)N1Cc1ccccc1 (stereo not drawn) | -2.51 |
| COc1ccc(CN2CC(O)CN(C(=O)CC(C)C)CC2=O)cc1 (stereo not drawn) | -0.634 |
| CCOc1ccc2[nH]c3c(N(C)CC4OCCO4)ncnc3c2c1 | 15.2 |
| O=C(Cc1cnc(-c2c(Cl)cccc2Cl)s1)N1CCOCC1 | 3.29 |
| COCCn1cnc2ccc(NC(=O)c3ccccn3)cc2c1=O | -6.81 |
| COCCNC(=O)NC1(c2nc(C)no2)CCCCC1 | 1.56 |
| Cc1nc(N2CCOCC2)nc(C)c1NC(=O)COc1ccccc1 | 4.17 |
| COCCN1CCn2c(nc3cc(C(=O)NC(C)C)ccc32)C1 | 2.38 |
| CC(C)n1c(=O)c2sccc2n(CC(=O)Nc2cccc(Cl)c2)c1=O | 8.93 |
| O=C(CCn1nc(C(F)(F)F)c(Cl)c1C1CC1)NN1CCOCC1 | 7.69 |
| Cc1ncc(C(=O)N2CCC(C(=O)NC3CCCC3)C2)c(C)n1 (stereo not drawn) | 6.3 |
| CN(C)CCNC(=O)CC1CCN(c2cccnn2)CC1 | 6.04 |
| Cc1cc(C)n(C2CCN(S(=O)(=O)N3CCC(C)CC3)CC2)n1 | 6.36 |
| CCCn1nccc1-c1nccnc1CC1CCN(C(C)=O)CC1 | -6.15 |
| CCC(=O)N1CCC(c2nc(C)ncc2-c2ccncc2)CC1 | 6.04 |
| c1cc(CCNc2ccc(CC3CCNC3)cn2)ccn1 (stereo not drawn) | 3.09 |
| CCCc1cc(C(=O)N[C@@H]2CC[C@@H](N3CCOCC3)[C@@H]2O)no1 | -3.59 |
| c1cncc(CN2CC(Cc3nccc4cc[nH]c34)C2)c1 | -2.26 |
| O=C(C1CCOCC1)N1CCOCC(Cc2ncccn2)C1 (stereo not drawn) | 1.38 |
| Clc1cccc(Cl)c1CN(CCCN1CCOCC1)Cc1cccnc1 | -0.52 |

| Structure (SMILES) | cytotoxicity at 10 µM [%] |
| --- | --- |
| O=S1(=O)NCC2(CCCN(Cc3ccccn3)C2)Oc2ncccc21 (stereo not drawn) | 2.22 |
| Cc1ccc2c(c1)N(C(=O)c1cc[nH]c(=O)c1)CC(C)O2 (stereo not drawn) | 2.71 |
| N#Cc1c(CN2CCCCC2Cn2cncn2)cn2ccccc12 (stereo not drawn) | 3.06 |
| Cc1cc(CSCc2csc(CS(C)(=O)=O)n2)no1 | -2.49 |
| Cc1noc(NCc2cn(C)nc2-c2ccncc2)n1 | -3.48 |
| Cc1nn2cccnc2c1C(=O)NCc1ccnc(OCC2CC2)c1 | -41.6 |
| Cc1cc(NC(=O)C2CCN(c3nnc(C)c(C)c3C#N)CC2)no1 | -4.11 |
| Cc1nc(CN2CCN(S(=O)(=O)N3CCCCC3)CC2)oc1C | 3.64 |
| Cc1csc(CN(CC2CCCO2)C(=O)c2ccc(C)nc2C)n1 (stereo not drawn) | -1.19 |
| CC(C)CCS(=O)(=O)CC(=O)N1CCCC1c1cnn(C)c1 (stereo not drawn) | 0.528 |
| Cc1cn2c(CN(C)C(=O)c3cccnc3O)c(C)nc2s1 | -8.59 |
| CC(=O)NCCC(=O)NCc1cc(Br)ccc1OC(F)F | -6.47 |
| CSCC(=O)NCc1cc(Br)ccc1OC(F)F | -8.22 |
| N#Cc1ccccc1OCCN1CCCC(c2noc(C3CC3)n2)C1 (stereo not drawn) | 5.87 |
| CCCc1nc(C)c(C(=O)NC2CCN(C3CC3)C2)s1 (stereo not drawn) | -7.82 |
| CCn1cc(S(=O)(=O)NC(CO)Cc2c[nH]c3ccccc23)cn1 (stereo not drawn) | 10.8 |
| CCc1cc(NC(=O)C2CCCN(C(=O)NCC(C)C)C2)[nH]n1 (stereo not drawn) | -4.56 |
| CS(=O)(=O)c1nccn1Cc1ccc(C(N)=O)cc1 | 6.77 |
| Cc1nc(CSc2nc(=O)ccn2C(C)C)cs1 | 16.4 |
| COCCC(=O)Nc1nc2c(OC)cc(F)cc2s1 | -0.327 |
| c1cc(CN2CCOC3(CCCC3)C2)no1 | -8.29 |
| CCCc1noc(CS(=O)(=O)c2cccc(OC)c2)n1 | 17.4 |
| Cc1ccc(N2CCCC(N(C)Cc3cc(C)no3)C2)nn1 (stereo not drawn) | 11.9 |

| Structure (SMILES) | cytotoxicity at 10 µM [%] |
| --- | --- |
| CS(=O)(=O)NCc1ncn2c1CN(C(=O)C1CCCO1)CCC2 (stereo not drawn) | -110 |
| CCN1C[C@H]2N(c3ncccn3)CCC[C@@]2(C(=O)NCC2CC2)C1 | -97.3 |
| CC(C)NC(=O)C1CN(C(=O)c2ccco2)CC12CCOCC2 (stereo not drawn) | -0.516 |
| CS(=O)(=O)N1CCC2(CC1)CC(CC(=O)N1CCCC1)c1ccccc12 (stereo not drawn) | -0.748 |
| CCC(O)Cn1nc(CCSC)nc1-c1ccc2c(c1)OCCO2 (stereo not drawn) | -0.268 |
| Cc1c(CN2CCCC(C(=O)CCc3ccccc3)C2)cc(C#N)n1C (stereo not drawn) | -5.76 |
| NCC1CCCN(c2nc(-c3ccccc3)nc3c2CCNCC3)C1 (stereo not drawn) | -10.3 |
| CC(C)Nc1cc(N2CCC(n3cc(CCO)nn3)CC2)ncn1 | 16.3 |
| CCc1cnc(N2Cc3cnc(C(C)(C)C)nc3C2)nc1 | 3.51 |
| c1cc(C2CCN(Cc3ccc4c(c3)OCO4)CC2)ccn1 | -2.98 |
| CCc1cc(N(C)CCCO)n2nccc2n1 | 1.77 |
| Cn1ncc2c(N3CCCC(C)(O)C3)nc(C(C)(C)C)nc21 (stereo not drawn) | -43.6 |
| O=C(O)CNc1cc(-c2cc(C3CC3)ncn2)c2cc[nH]c2n1 | 7.69 |
| Cc1ccccc1-n1cc(C2=CCN(CCN3CCOCC3)CC2)cn1 | -5.06 |
| COC(=O)CCC(=O)N(C/C=C/c1ccccc1)CCO | 3.28 |
| CN1CCC(N(CCc2ccccc2)Cc2noc(C3CC3)n2)CC1 | -3.49 |
| c1cnc2nc(C3CCNCC3)[nH]c2c1 | 9.57 |
| NC(=O)CN1CC2(CCC1=O)CCN(Cc1ccccc1F)CC2 | 1.81 |
| COCc1nnc(C(=O)N(C)Cc2ccc(OC)cc2)o1 | -0.164 |
| O=S1(=O)COCCN1Cc1ccc(F)c(C(F)(F)F)c1 | 7.52 |
| CN(Cc1ccon1)CC1CCOc2ccccc2C1 (stereo not drawn) | -6.95 |
| CCc1ccc(CN2CCNC(C(=O)N3CCN(C)CC3)C2)o1 (stereo not drawn) | -0.891 |
| Cc1nc2c(c(N(C)C)n1)CCN(C(=O)c1sccc1S(N)(=O)=O)C2 | -2.29 |

| Structure (SMILES) | cytotoxicity at 10 µM [%] |
| --- | --- |
| CCOc1cc(C)nc(N2CCN(C(=O)c3cc(C)on3)CC2)n1 | -1.61 |
| Cc1ccc(C(=O)NS(=O)(=O)c2c(Cl)cccc2Cl)c(=O)[nH]1 | -0.855 |
| COc1c(C2CCCN2CC(=O)Nc2cccnc2)c(C)nn1C (stereo not drawn) | -2.39 |
| CCc1nnc2n1CCN(Cc1csc(Cc3ccccc3)n1)C2 | -25 |
| Cc1cc(NC(=O)CN2CCN(c3nccs3)C(C)C2)no1 (stereo not drawn) | -9.66 |
| Cc1cc(CN2CCC(N(C)Cc3nnc(C4CC4)n3C)C2)on1 (stereo not drawn) | -11.6 |
| CC(NCc1c(C(C)C)nn(C)c1N1CCOCC1)C(=O)N(C)C (stereo not drawn) | -10.7 |
| Cc1cc(CN2CCC(N(C)Cc3noc(C4CC4)n3)C2)on1 (stereo not drawn) | 1.54 |
| CNc1nc(CNC(=O)Nc2ccccc2C(F)(F)F)cs1 | -0.896 |
| Cc1cccc(CN(C(=O)NCc2ccccn2)C2CC2)c1 | -6.73 |
| COc1c(C2CCCN2C(=O)c2c(C)noc2C)c(C)nn1C (stereo not drawn) | 0.471 |
| c1ccc(Cc2nnc(CN3CCOC(Cn4cccn4)C3)o2)cc1 (stereo not drawn) | -8.48 |
| COc1cc(Cl)ccc1C(=O)N1CCCC(n2nc(C)nc2C)C1 (stereo not drawn) | -5.8 |
| CC(c1c(F)cccc1F)N1CCN(Cc2nccn2C)CC1 (stereo not drawn) | -13.6 |
| Cc1nc(CC(=O)N2CCCC2Cn2cccn2)cs1 (stereo not drawn) | -11.2 |
| CCc1nc(C2CCCN2CC(=O)Nc2cc(C)nn2C)no1 (stereo not drawn) | -7.82 |
| CNc1snc(C)c1C(=O)N1CCCC(n2nc(C)nc2C)C1 (stereo not drawn) | -7 |
| Cc1cnn(CC2CN(c3ncnc4[nH]ccc34)CCO2)c1 (stereo not drawn) | -1.91 |
| COc1ccccc1OCCNCCn1cccn1 | -4.53 |
| Cc1cnn(CC(C)NCc2csc(-c3cccs3)n2)c1 (stereo not drawn) | -5.8 |
| CC(C)=CCN1CCOC(Cn2cccn2)C1 (stereo not drawn) | 2.4 |
| CC(C)CN1CC(C(=O)NCc2cccnc2-n2cccn2)CC1=O (stereo not drawn) | -1.04 |
| CCc1noc(CNCC2CCCN2c2cccnn2)n1 (stereo not drawn) | 2.11 |

| Structure (SMILES) | cytotoxicity at 10 µM [%] |
| --- | --- |
| Cc1nnc(C2Cc3ccccc3CN2Cc2c(C)noc2C)o1 (stereo not drawn) | -13.7 |
| Cc1nnc(CN(C)CC2CCCN2c2cccnn2)o1 (stereo not drawn) | -0.514 |
| Cc1cnn(C2CCCN(C(=O)c3sccc3C#N)C2)c1 (stereo not drawn) | 0.736 |
| Cn1cc(NC(=O)N2CCC(CN3CCCC3)CC2)ccc1=O | -11.5 |
| c1ncn(CC2CCCCN2Cc2noc(C3CC3)n2)n1 (stereo not drawn) | -0.935 |
| O=C(Nc1ccccn1)C1=NN(c2ccccc2)C(=O)CN1 | -1.53 |
| CCc1c(C(=O)NC2CCS(=O)(=O)C2)cnn1-c1ccc(F)cc1 (stereo not drawn) | -6.31 |
| N#Cc1ccc(OCCN2CCc3c(ncn3C3CC3)C2)cc1 | -0.318 |
| CCc1nc(C2CCCN2C(=O)c2nc(C)n3ccccc23)no1 (stereo not drawn) | 1.85 |
| Cc1cc(C(=O)N2CCc3nnc(N(C)C)cc3C2)c(C)n1C1CC1 | 1.56 |
| Fc1ccc(OCCCN2CCOC(Cn3cncn3)C2)cc1 (stereo not drawn) | -1.03 |
| O=C(NCCNc1ncccn1)C1CC(=O)N(CC(F)(F)F)C1 (stereo not drawn) | -9.02 |
| CC(C)C(=O)NCc1cccc(N2CCCCC2=O)c1 | -1.73 |
| CC(C)c1nn(C)c(N(C)C)c1CNCc1cccc2cccnc12 | -11.2 |
| Cc1ccc(C(=O)N2C[C@@H]3CCN(c4cccnc4)C[C@@H]3C2)cn1 | -75.9 |
| Cn1ccnc1NC[C@@H]1CCC[C@@H]2CN(Cc3cccnc3)C[C@@H]21 | 5.55 |
| O=C(Cc1ccccc1)N1CCCC2(COCCN(CC3CC3)C2)C1 (stereo not drawn) | -1.03 |
| c1cnc(NCc2cncc3c2CCN(Cc2ccoc2)C3)nc1 | -70.9 |
| COCC1CN(c2ccncn2)Cc2cnn(CC3CCCC3)c21 (stereo not drawn) | 4.83 |
| CN1CC(=O)N(c2cccc(F)c2)CC12CCN(CC1CC1)C2 (stereo not drawn) | 2.26 |
| O=C(c1cccnc1)N1C[C@H]2CC[C@@H](C1)N(Cc1cc(F)ccc1F)C2 | -10.2 |
